In all, about 190,000 compounds went through this assay and about 10 (0.005%) were called active. The sample holds actives, similar compounds and a random draw of the others, so the mix is not that of the screen.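 The calls were made as follows: active = diaphorase activity raised at least twofold by the compound at 20 µM; inactive = activation factor below 2.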

A short description of the assay: compounds boosting diaphorase resazurin reduction – biochemical, uHTS, resorufin fluorescence, counter-screen for diaphorase-coupled primary assays, primary screen (AID 1229). Particulars: Diaphorase/resazurin coupled assay, 16 min, at 20 µM, stronger effect = higher value, 1 = vehicle wells, 0 = NADH-free wells. In short, it runs like this:
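Material: bacterial diaphorase enzyme (C. kluyveri); amount: enzyme 0.07 U/mL final; reagent: NADH substrate 0.114 mM plus resazurin dye 0.1 mM, final; doses: single compound dose of 20 µM, 1% DMSO final; timing: 16 min enzyme reaction, ambient temperature; measured by: fluorescence of resorufin, 544 nm excitation, 590 nm emission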
On the technique in general: Alamar Blue is a resazurin reagent that responds to reducing activity.
For the compound `CNC(=O)COc1ccc(S(=O)(=O)Nc2ccccc2)cc1`, the activation factor was 0.8 (inactive).
Regarding `COC(=O)/C=C\C(=O)Nc1cccc([N+](=O)[O-])c1`, the activation factor is 1.1 (inactive).
Then `NC(=O)C[C@@H]1NC(=O)CNC(=O)c2cc([N+](=O)[O-])cc(I)c2NCCC(C(N)=O)NC1=O` (stereo partly drawn), with 1.1 (inactive); and `Cc1ccc(S(=O)(=O)Cc2cc(-c3ccc(Cl)cc3)no2)cc1`, with 0.8 (inactive); and `COc1ccc(C)cc1NC(=S)Nc1ccccc1SC`, with 1 (inactive).
Then `CCCNCc1cc(OCC)c(OCC(=O)Nc2ccccc2)cc1Br`, with 0.9 (inactive); and `CC(=O)Nc1ccc(S(=O)(=O)Nc2nccc(/C=C/c3ccccc3F)n2)cc1`, with 0.8 (inactive); and `Nc1[nH]c(=S)nc2nc(-c3ccccc3)c(-c3ccccc3)nc12`, with 0.8 (inactive).
For `N#Cc1c(NC(=O)C2CCCO2)sc2c1CCCCC2` (stereo not drawn), the activation factor is 1 (inactive).
In the case of `C#CCOCCOCCOCCNc1nc(N2CCN(C(=O)[C@H](CCCCN)n3cc([C@@H](N)C(C)CC)nn3)CC2)nc(N2CCN(C(=O)[C@H](Cc3ccc(O)cc3)n3cc([C@@H](N)C(C)CC)nn3)CC2)n1` (stereo partly drawn) it was 1.7 (inactive).
With `CONc1nc2nonc2nc1NOC`, the activation factor was 0.9 (inactive).
In the case of `CCCOc1ccc(NC(=O)CC2C(=O)N(C)C(=S)N2Cc2ccc3c(c2)OCO3)cc1` (stereo not drawn) it was 0.8 (inactive); in that of `O=C(NC(=S)Nc1ccc2oc(=O)ccc2c1)c1ccc(-c2cccc(Cl)c2Cl)o1`, 1.1 (inactive).
In the case of `O=C1NC2(CCCCCC2)C(=O)N1CCS(=O)(=O)Oc1ccccc1` it was 1 (inactive); in that of `O=S(=O)(Nc1cc(S(=O)(=O)N2CCOCC2)ccc1N1CCCC1)c1cccs1`, 0.9 (inactive).
Consider `Cc1nc([N+](=O)[O-])cn1CC(=O)Nc1ccc2c(c1)OCO2`, for which the activation factor was 0.9 (inactive).
Then `CCOc1ccc(Oc2nc(C)cc(OC)n2)nn1`, with 0.9 (inactive); and `Cc1cc2c(C)nc(N/N=C/c3ccccc3)nc2o1`, with 0.9 (inactive).
Then `CN(C(=O)CSc1nnc(-c2n[nH]c3ccccc23)o1)c1ccccc1`, with 0.8 (inactive); and `COCCN1C(=O)N[C@@H](c2ccccc2)C(C(=O)OC)=C1C`, with 1 (inactive); and `Cc1cc(C)n(Cc2cnc(N3CCOCC3)s2)n1`, with 1 (inactive).
For `O=C(Nc1ccc(Cl)cn1)c1ccc2c(c1)OCCO2`, the activation factor was 1 (inactive).
In the case of `COc1cccc(-n2c(=S)[nH]c3c(oc4ccccc43)c2=O)c1` it was 0.3 (inactive); in that of `COc1ccc(Br)cc1/C=N/Nc1ccc(Cl)c(C(=O)O)c1`, 0.9 (inactive).
In the case of `COc1cc(C(=S)NCc2ccccc2)cc(Br)c1O` it was 1 (inactive); in that of `CN(C)c1ccc(C2Nc3ccccc3C(=O)N2NS(=O)(=O)c2ccccc2)cc1` (stereo not drawn), 0.9 (inactive); in that of `O=c1[nH]c2cccnc2n(CCNc2ncc(C(F)(F)F)cc2Cl)c1=O`, 0.8 (inactive).
Then `CN1C(=O)/C(=C/c2ccc(C(=O)NC3CCCC3)cc2)Oc2ccccc21`, with 1 (inactive); and `COc1ccc(NS(=O)(=O)c2cc(NC(=O)C3CCCCC3)ccc2N2CCOCC2)cc1`, with 1.1 (inactive).
With `Cn1cnnc1Sc1ccc(CN2CCN(C3CCCC3)C(CCO)C2)o1` (stereo not drawn), the activation factor is 1 (inactive).
In the case of `CC(C)(C)NC(=O)C(=O)NCc1ccncc1` it was 0.9 (inactive); in that of `COc1cc(NC(=O)CSc2nnc3ccc(-c4ccncc4)nn23)cc(OC)c1`, 0.8 (inactive).
Turning to `CCCCn1c(N)c(N2CCOCC2)c(=O)n(CC(=O)NCCc2ccccc2)c1=O`, the activation factor is 1 (inactive).
In the case of `O=S(=O)(NC1CC1)c1ccc2c3c(cccc13)CC2` it was 1 (inactive).
As for `O=C(NCc1ccccc1)C1=C[C@@H](c2ccc(C(F)(F)F)cc2)C[C@@H](OCc2ccc(CO)cc2)O1`, the activation factor is 0.6 (inactive).
Then `COc1ccc(-c2csc(-c3cccs3)n2)cc1OC`, with 0.8 (inactive); and `O=C(NC1CCCC1)C(NS(=O)(=O)c1ccc(Br)s1)c1ccccc1` (stereo not drawn), with 0.9 (inactive); and `COc1cccc(CC2(CO)CCN(Cc3cnc(-c4cccc(C)c4)nc3)CC2)c1`, with 0.7 (inactive).
Then `Cc1ccc(NC(=S)N(CCCN2CCCC2)Cc2cccn2Cc2ccc(Cl)cc2)cc1`, with 1 (inactive); and `Cc1ccc2c(c1)C(c1ccccc1)N(C(=O)c1ccc(S(=O)(=O)N3CCOCC3)cc1)CC(=O)N2` (stereo not drawn), with 1 (inactive).
In the case of `C=CCNCCCCOc1ccccc1` it was 1.1 (inactive); in that of `Cn1c(SCC(=O)Nc2ccc(Br)cc2F)nnc1-c1ccco1`, 0.9 (inactive); in that of `COc1ccc(CN2CCN(Cc3cn(C)nc3-c3ccccc3)CC2CCO)c(C)c1C` (stereo not drawn), 1 (inactive).
As to `CCN(CC)CCNC(=O)c1sc2ncn(CC(=O)Nc3ccc(C)c(Cl)c3)c(=O)c2c1C`, the activation factor is 0.9 (inactive).
Then `CCOC(=O)c1c(/N=C/c2cc(C)ccc2O)sc2c1CCC2`, with 1 (inactive); and `Cc1cc(C(=O)NNC(=S)NC(C)c2ccccc2)cs1` (stereo not drawn), with 1 (inactive).
In the case of `CCOc1ccc(NS(=O)(=O)c2cc(C)c(C)cc2C)cc1` it was 0.8 (inactive); in that of `Cn1c(=O)cc(OCC(=O)N2CCN(c3ccccc3F)CC2)c2ccccc21`, 0.9 (inactive).
Then `CC(C)CCN1CCN(Cc2ccc(C(F)(F)F)cc2)CC1CCO` (stereo not drawn), with 1 (inactive).
On to `CCOc1ccc(/C=C(/NC(=O)c2ccccc2)C(=O)NCCC(=O)O)cc1`, for which the activation factor is 0.9 (inactive).
In the case of `Cc1cc(C)cc(OCC(=O)NCc2cc(C)nc3ccccc23)c1` it was 1 (inactive); in that of `Cc1ccc(NC(=O)NNC(=O)c2sccc2-n2cccc2)cc1`, 1 (inactive).
Then `COc1ccc(O)c(C(=O)c2cnc3c(c2)c(-c2ccc(F)cc2)c(C#N)c(=O)n3C)c1`, with 0.9 (inactive); and `NC(N)=N/N=C/c1ccc(Cl)c([N+](=O)[O-])c1`, with 1 (inactive).
Take `O=C(C1=C[C@H](c2coc3ccccc3c2=O)C[C@H](OCc2ccc(CO)cc2)O1)N1CCOCC1`: the activation factor is 0.8 (inactive).
In the case of `CCOC(=O)CSc1nc(C)cc2c1C(=O)OC2` it was 1 (inactive); in that of `COC(=O)/C(C#N)=C/c1occc1C`, 0.9 (inactive).
Then `COc1cc2[nH]c(=S)n(Cc3ccc(F)cc3)c(=O)c2cc1OC`, with 0.9 (inactive); and `Cc1ccc(C(=O)N/C(=C\c2cccs2)C(=O)NCCc2ccccn2)cc1C`, with 0.7 (inactive); and `C/C=C/c1ccc(OCCCCN2CCC(C)CC2)c(OC)c1`, with 1 (inactive).
In the case of `O=C(O)c1cccc(NC(=O)c2cc(-c3cccc(Cl)c3)nc3ccccc23)c1` it was 0.8 (inactive).
Take `[O-][n+]1onc2c1CCc1[nH]c(-c3ccccc3)nc1-2`: the activation factor was 0.9 (inactive).
With `COc1ccc([N+](=O)[O-])cc1NC(=O)c1ccc(N(Cc2ccccc2C)S(C)(=O)=O)cc1`, the activation factor was 0.9 (inactive).

Values taken from PubChem BioAssay AID1229 (Sanford-Burnham Center for Chemical Genomics, 2008).
